Results taken from ChEMBL document CHEMBL2146441, “2,6-Disubstituted imidazo[2,1-b][1,3,4]thiadiazoles: search for anticancer agents” (2012).

How the values were obtained:
Assay type in all cases: functional
[1] = system: CCRF-CEM; experiment: Cytotoxicity against human CCRF-CEM cells assessed as cell growth at 10^-7 M after 48 hrs by SRB assay; details: read-out: Activity
Procedure, shortened: (§1)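 NCI-60 screen: lines kept in RPMI 1640 with 5% FBS, seeded at 5000–40,000 cells/well by doubling time, preincubated 24 h at 37 °C in 5% CO2. Time-zero plates TCA-fixed at drug addition. DMSO stocks diluted in medium, 48 h exposure. Fixation in cold TCA (final 10% adherent, 16% suspension), 0.4% SRB stain, solubilised in 10 mM Tris base, A515. Percent growth computed against control and time-zero.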

[2] = system: NCI-H460; experiment: Cytotoxicity against human NCI-H460 cells assessed as cell growth at 10^-4 M after 48 hrs by SRB assay; details: NCI-H460, 48 h, read-out: Activity
[3] = system: SF-268; experiment: Cytotoxicity against human SF268 cells assessed as cell growth at 10^-7 M after 48 hrs by SRB assay; details: SF-268, 48 h, read-out: Activity
[4] = system: MCF7; experiment: Cytotoxicity against human MCF7 cells assessed as cell growth at 10^-5 M after 48 hrs by SRB assay; details: MCF7, 48 h, read-out: Activity
[5] = system: HCC 2998; experiment: Cytotoxicity against human HCC2998 cells assessed as cell growth at 10^-6 M after 48 hrs by SRB assay; details: HCC 2998, 48 h, read-out: Activity
Procedure, shortened: (§2)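 NCI-60 five-dose screen. Cells were grown in RPMI 1640 with 5% FBS and seeded at 5000–40,000 cells/well according to doubling time. They were pre-incubated 24 h at 37 °C in 5% CO₂, and time-zero (Tz) plates were TCA-fixed at drug addition. Five 10-fold dilutions of DMSO stock were applied for 48 h. Read-out was SRB staining, 515 nm absorbance, with percent growth calculated versus Tz and untreated control.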

[6] = system: MDA-MB-231; experiment: Cytotoxicity against human MDA-MB-231 cells assessed as cell growth at 10^-8 M after 48 hrs by SRB assay; details: MDA-MB-231, 48 h, read-out: Activity
[7] = system: HCT-116; experiment: Cytotoxicity against human HCT116 cells assessed as cell growth at 10^-6 M after 48 hrs by SRB assay; details: HCT-116, 48 h, read-out: Activity; procedure, shortened: as §2
[8] = system: KM12; experiment: Cytotoxicity against human KM12 cells assessed as cell growth at 10^-7 M after 48 hrs by SRB assay; details: KM12, 48 h, read-out: Activity
[9] = system: PC-3; experiment: Growth inhibition of human PC3 cells after 48 hrs by SRB assay; details: PC-3, 48 h; for CC50: read-out: LC50 (the source's name)
Procedure, shortened: (§3)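 Adherent NCI-60 lines grown in RPMI 1640 with 5% FBS, seeded at 5000–40,000 cells/well, and preincubated 24 h at 37 °C, 5% CO2. Compound, stocked in DMSO, given either once at 10^-5 M or at five 10-fold dilutions for 48 h. Cells fixed with cold TCA (final 10%), stained with 0.4% SRB, and read at 515 nm. GI50 taken as 50% reduction in net protein increase versus time-zero and control plates.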

[10] = system: ACHN; experiment: Cytotoxicity against human ACHN cells assessed as cell growth at 10^-4 M after 48 hrs by SRB assay; details: read-out: Activity; procedure, shortened: as §1
[11] = system: HT-29; experiment: Cytotoxicity against human HT-29 cells assessed as cell growth at 10^-6 M after 48 hrs by SRB assay; details: HT-29, 48 h, read-out: Activity; procedure, shortened: as §2
[12] = system: UACC-257; experiment: Growth inhibition of human UACC257 cells after 48 hrs by SRB assay; details: UACC-257, 48 h; for CC50: read-out: LC50 (the source's name); procedure, shortened: as §3
[13] = system: T47D; experiment: Growth inhibition of human T47D cells after 48 hrs by SRB assay; details: for CC50: read-out: LC50 (the source's name); procedure, shortened: as §3
[14] = system: MOLT-4; experiment: Cytotoxicity against human MOLT4 cells assessed as cell growth at 10^-7 M after 48 hrs by SRB assay; details: MOLT-4, 48 h, read-out: Activity
[15] = system: SW-620; experiment: Cytotoxicity against human SW620 cells assessed as cell growth at 10^-7 M after 48 hrs by SRB assay; details: SW-620, 48 h, read-out: Activity
[16] = system: CAKI-1; experiment: Cytotoxicity against human Caki1 cells assessed as cell growth at 10^-5 M after 48 hrs by SRB assay; details: CAKI-1, 48 h, read-out: Activity; procedure, shortened: as §1
[17] = system: PC-3; experiment: Cytotoxicity against human PC3 cells assessed as cell growth at 10^-8 M after 48 hrs by SRB assay; details: PC-3, 48 h, read-out: Activity
[18] = system: OVCAR-8; experiment: Cytotoxicity against human OVCAR8 cells assessed as cell growth at 10^-5 M after 48 hrs by SRB assay; details: OVCAR-8, 48 h, read-out: Activity
[19] = system: NCI-H460; experiment: Cytotoxicity against human NCI-H460 cells assessed as cell growth at 10^-8 M after 48 hrs by SRB assay; details: NCI-H460, 48 h, read-out: Activity
[20] = system: SF-268; experiment: Cytotoxicity against human SF268 cells assessed as cell growth at 10^-8 M after 48 hrs by SRB assay; details: SF-268, 48 h, read-out: Activity
[21] = system: OVCAR-8; experiment: Cytotoxicity against human OVCAR8 cells assessed as cell growth at 10^-6 M after 48 hrs by SRB assay; details: OVCAR-8, 48 h, read-out: Activity
[22] = system: OVCAR-5; experiment: Cytotoxicity against human OVCAR5 cells assessed as cell growth at 10^-6 M after 48 hrs by SRB assay; details: OVCAR-5, 48 h, read-out: Activity
[23] = system: Malme-3M; experiment: Cytotoxicity against human MALME-3M cells assessed as cell growth at 10^-5 M after 48 hrs by SRB assay; details: read-out: Activity
[24] = system: SNB-75; experiment: Cytotoxicity against human SNB75 cells assessed as cell growth at 10^-4 M after 48 hrs by SRB assay; details: SNB-75, 48 h, read-out: Activity
[25] = system: DU-145; experiment: Cytotoxicity against human DU145 cells assessed as cell growth at 10^-7 M after 48 hrs by SRB assay; details: DU-145, 48 h, read-out: Activity; procedure, shortened: as §1
[26] = system: U-251; experiment: Cytotoxicity against human U251 cells assessed as cell growth at 10^-6 M after 48 hrs by SRB assay; details: U-251, 48 h, read-out: Activity
[27] = system: HCT-15; experiment: Cytotoxicity against human HCT15 cells assessed as cell growth at 10^-7 M after 48 hrs by SRB assay; details: HCT-15, 48 h, read-out: Activity; procedure, shortened: as §2
[28] = system: KM12; experiment: Cytotoxicity against human KM12 cells assessed as cell growth at 10^-8 M after 48 hrs by SRB assay; details: KM12, 48 h, read-out: Activity
[29] = system: SF-295; experiment: Cytotoxicity against human SF295 cells assessed as cell growth at 10^-5 M after 48 hrs by SRB assay; details: SF-295, 48 h, read-out: Activity
[30] = system: A498; experiment: Cytotoxicity against human A498 cells assessed as cell growth at 10^-5 M after 48 hrs by SRB assay; details: A498, 48 h, read-out: Activity; procedure, shortened: as §1
[31] = system: SW-620; experiment: Cytotoxicity against human SW620 cells assessed as cell growth at 10^-8 M after 48 hrs by SRB assay; details: SW-620, 48 h, read-out: Activity

## COc1ccc(-c2nn3cc(-c4cccc(N)c4)nc3s2)cc1
[1]
  growth at 0.1 µM: 89%
[2]
  growth at 100 µM: -31%
[3]
  growth at 0.1 µM: 101%
[4]
  growth at 10 µM: 21%
[5]
  growth at 1 µM: 84%
[6]
  growth at 0.01 µM: 85%
[7]
  growth at 1 µM: 90%
[8]
  growth at 0.1 µM: 100%
[9]
  GI50: 1.2 µM
  TGI: 20.8 µM
  CC50: > 100 µM
[10]
  growth at 100 µM: -53%
[11]
  growth at 1 µM: 88%
[12]
  GI50: 17.3 µM
  TGI: > 100 µM
  CC50: > 100 µM
[13]
  GI50: 1.37 µM
  TGI: 21.2 µM
  CC50: > 100 µM
[14]
  growth at 0.1 µM: 100%
[15]
  growth at 0.1 µM: 95%
[16]
  growth at 10 µM: 2%
[17]
  growth at 0.01 µM: 91%
[18]
  growth at 10 µM: 31%
[19]
  growth at 0.01 µM: 100%
[20]
  growth at 0.01 µM: 100%
[21]
  growth at 1 µM: 94%
[22]
  growth at 1 µM: 90%
[23]
  growth at 10 µM: -16%
[24]
  growth at 100 µM: -49%
[25]
  growth at 0.1 µM: 103%
[26]
  growth at 1 µM: 95%
[27]
  growth at 0.1 µM: 106%
[28]
  growth at 0.01 µM: 98%
[29]
  growth at 10 µM: 24%
[30]
  growth at 10 µM: -17%
[31]
  growth at 0.01 µM: 95%

## COc1ccc(-c2nn3cc(-c4ccc(O)cc4O)nc3s2)cc1
[1]
  growth at 0.1 µM: 92%
[2]
  growth at 100 µM: 2%
[3]
  growth at 0.1 µM: 96%
[4]
  growth at 10 µM: 3%
[5]
  growth at 1 µM: 78%
[6]
  growth at 0.01 µM: 99%
[7]
  growth at 1 µM: 86%
[8]
  growth at 0.1 µM: 96%
[9]
  GI50: 1.95 µM
  TGI: > 100 µM
  CC50: > 100 µM
[10]
  growth at 100 µM: 6%
[11]
  growth at 1 µM: 86%
[12]
  GI50: 4.98 µM
  TGI: 76.4 µM
  CC50: > 100 µM
[13]
  GI50: 1.63 µM
  TGI: 5.15 µM
  CC50: > 100 µM
[14]
  growth at 0.1 µM: 89%
[15]
  growth at 0.1 µM: 96%
[16]
  growth at 10 µM: 8%
[17]
  growth at 0.01 µM: 96%
[18]
  growth at 10 µM: 7%
[19]
  growth at 0.01 µM: 101%
[20]
  growth at 0.01 µM: 97%
[21]
  growth at 1 µM: 81%
[22]
  growth at 1 µM: 84%
[23]
  growth at 10 µM: -30%
[24]
  growth at 100 µM: -37%
[25]
  growth at 0.1 µM: 96%
[26]
  growth at 1 µM: 77%
[27]
  growth at 0.1 µM: 92%
[28]
  growth at 0.01 µM: 98%
[29]
  growth at 10 µM: 3%
[30]
  growth at 10 µM: -50%
[31]
  growth at 0.01 µM: 97%
